Data as given in ChEMBL document CHEMBL3734686, “Synthesis, Photophysical Properties, and Biological Evaluation of trans-Bisthioglycosylated Tetrakis(fluorophenyl)chlorin for Photodynamic Therapy” (J Med Chem, 2015).
Active and inactive are the calls of the source.

Tests used:
Spleen = assay: Drug uptake in BALB/c mouse spleen implanted with mouse 4T1 cells assessed per gram of tissue at 0.18 mg/kg, ip after 72 hrs by HPLC-based fluorescence analysis; assay type: ADME, organism-based; settings: in vivo
In short: (§1)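 Female BALB/c mice with 4T1 cells (1 × 10^6 in HBSS) implanted in left rear thigh; single i.p. dose, 7 in ethanol/PEG400/H2O (2/3/5) with 0.1% DMSO, mono-L-aspartyl chlorin e6 in saline; kept dark until sacrifice. Tissues washed, frozen, homogenized in CH3OH/DMSO/H2O (32/8/1), centrifuged 2300×g; supernatant analysed by HPLC with fluorescence detection; three animals per time point.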

4T1 [1] = assay: Induction of necrosis in mouse 4T1 cells implanted in BALB/c mouse at 5 mg/kg, ip irradiated at 48 J/cm2 measured at 1 day post PDT by […]-based fluorescence microscopic analysis; assay type: functional, organism-based; settings: 0.18 mg/kg, in the assay text read “0.18 mg/kg” for “5 mg/kg”
In short: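 Skin-plus-tumor slides from 4T1-bearing mice 1 day after PDT; proteinase K treatment, then dual apoptosis/necrosis detection reagent at room temperature in dark, washed in PBS, examined by fluorescence microscopy.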

4T1 [2] = assay: Potency index, ratio of compound antitumor activity to mono-L-aspartyl chlorin e6 antitumor activity against mouse 4T1 cells implanted in ip dosed BALB/c mouse; assay type: functional
T98G = assay: Photocytotoxicity against human T98G cells assessed as cell survival preincubated for 24 hrs followed by irradiation at 16 J/cm2 measured at 24 hrs by WST-8 assay; assay type: functional, cell-based; settings: light or radiation study
In short: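 Cells (5 × 10^3/well) in DMEM with 10% FCS, 24 h at 37°C, 5% CO2; photosensitizer 1–50000 nM (1% DMSO final) for 24 h, washed, fresh medium. Irradiated with 100-W halogen lamp through λ>500 nm or λ>600 nm cutoff filter to 16 J·cm−2; WST-8 absorbance at 450 nm 24 h later, survival normalized to no-drug wells.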

HeLa = assay: Drug uptake in human HeLa cells at 0.1 uM after 24 hrs by spectrophotometrical analysis; assay type: ADME, cell-based
In short: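 HeLa cells (2.5 × 10^6/well) in DMEM with 10% FCS, preincubated 24 h at 37°C; photosensitizer added to 0.1 µM final (1% DMSO) for 24 h, two wells each. Cells washed twice with PBS, lysed in DMSO, Soret-band absorbance read against DMSO calibration; mean of three replicate experiments.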

[3] = Drug uptake in mitochondria of human Hela cells at 0.5 uM preincubated for 24 hrs followed by MitoTracker Green FM addition for 30 mins by CSLM analysis; assay type: ADME; settings: 0.5 h
In short: (§2)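 HeLa cells (1 × 10^4) plated 24 h, incubated 24 h with 0.5 µM final photosensitizer (1% DMSO), washed, stained 30 min with 250 nM MitoTracker Green FM in HBSS at 37°C, fixed in 4% paraformaldehyde. Confocal imaging: red λex 488/λem 650 nm; green λex 488/λem 505–530 nm.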

[4] = Drug uptake in nucleus of human Hela cells at 0.5 uM preincubated for 24 hrs followed by MitoTracker Green FM addition for 30 mins by CSLM analysis; assay type: ADME, cell-based; settings: 0.5 h; in short: as §2
Heart [5] = assay: Drug uptake in BALB/c mouse heart implanted with mouse 4T1 cells assessed per gram of tissue at 0.18 mg/kg, ip after 6 hrs by HPLC-based fluorescence analysis; assay type: ADME, organism-based; settings: in vivo
In short: (§3)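 Female BALB/c mice bearing 4T1 thigh tumours received an i.p. dose in ethanol/PEG400/H2O (2/3/5) with 0.1% DMSO, or in saline, and were kept dark until killed. Tissues were weighed (100 mg), homogenised in CH3OH/DMSO/H2O (32/8/1) and centrifuged twice at 2300×g at 4°C. Supernatants were analysed by HPLC with fluorescence detection (λex 404/λem 654 nm or λex 400/λem 666 nm). n = 3 per time point.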

Liver [6] = assay: Drug uptake in BALB/c mouse liver implanted with mouse 4T1 cells assessed per gram of tissue at 0.18 mg/kg, ip after 6 hrs by HPLC-based fluorescence analysis; assay type: ADME, organism-based; settings: in vivo; in short: as §3
Kidney [7] = assay: Drug uptake in BALB/c mouse kidney implanted with mouse 4T1 cells assessed per gram of tissue at 0.18 mg/kg, ip after 6 hrs by HPLC-based fluorescence analysis; assay type: ADME, organism-based; settings: in vivo; in short: as §3
Heart [8] = assay: Drug uptake in BALB/c mouse heart implanted with mouse 4T1 cells assessed per gram of tissue at 0.18 mg/kg, ip after 12 hrs by HPLC-based fluorescence analysis; assay type: ADME, organism-based; settings: in vivo; in short: as §3
Stomach [9] = assay: Drug uptake in BALB/c mouse stomach implanted with mouse 4T1 cells assessed per gram of tissue at 0.18 mg/kg, ip after 12 hrs by HPLC-based fluorescence analysis; assay type: ADME, organism-based; settings: in vivo; in short: as §1
Liver [10] = assay: Drug uptake in BALB/c mouse liver implanted with mouse 4T1 cells assessed per gram of tissue at 0.18 mg/kg, ip after 12 hrs by HPLC-based fluorescence analysis; assay type: ADME, organism-based; settings: in vivo; in short: as §3
[11] = Drug uptake in BALB/c mouse small intestine implanted with mouse 4T1 cells assessed per gram of tissue at 0.18 mg/kg, ip after 12 hrs by HPLC-based fluorescence analysis; assay type: ADME, organism-based; settings: in vivo; in short: as §1
[12] = Drug uptake in BALB/c mouse large intestine implanted with mouse 4T1 cells assessed per gram of tissue at 0.18 mg/kg, ip after 12 hrs by HPLC-based fluorescence analysis; assay type: ADME, organism-based; settings: in vivo; in short: as §3
Kidney [13] = assay: Drug uptake in BALB/c mouse kidney implanted with mouse 4T1 cells assessed per gram of tissue at 0.18 mg/kg, ip after 12 hrs by HPLC-based fluorescence analysis; assay type: ADME, organism-based; settings: in vivo; in short: as §3
Muscle tissue = assay: Drug uptake in BALB/c mouse muscle implanted with mouse 4T1 cells assessed per gram of tissue at 0.18 mg/kg, ip after 12 hrs by HPLC-based fluorescence analysis; assay type: ADME, organism-based; settings: in vivo; in short: as §3
Stomach [14] = assay: Drug uptake in BALB/c mouse stomach implanted with mouse 4T1 cells assessed per gram of tissue at 0.18 mg/kg, ip after 24 hrs by HPLC-based fluorescence analysis; assay type: ADME, organism-based; settings: in vivo; in short: as §1
Zone of skin = assay: Drug uptake in BALB/c mouse skin implanted with mouse 4T1 cells assessed per gram of tissue at 0.18 mg/kg, ip after 24 hrs by HPLC-based fluorescence analysis; assay type: ADME, organism-based; settings: in vivo; in short: as §1
Lung [15] = assay: Drug uptake in BALB/c mouse lung implanted with mouse 4T1 cells assessed per gram of tissue at 0.18 mg/kg, ip after 48 hrs by HPLC-based fluorescence analysis; assay type: ADME, organism-based; settings: in vivo; in short: as §3
Kidney [16] = assay: Drug uptake in BALB/c mouse kidney implanted with mouse 4T1 cells assessed per gram of tissue at 0.18 mg/kg, ip after 48 hrs by HPLC-based fluorescence analysis; assay type: ADME, organism-based; settings: in vivo; in short: as §3
4T1 [17] = assay: Drug uptake in mouse 4T1 cells implanted in BALB/c mouse assessed per gram of tissue at 0.18 mg/kg, ip after 48 hrs by HPLC-based fluorescence analysis; assay type: ADME, organism-based; settings: in vivo; in short: as §1
Lung [18] = assay: Drug uptake in BALB/c mouse lung implanted with mouse 4T1 cells assessed per gram of tissue at 0.18 mg/kg, ip after 72 hrs by HPLC-based fluorescence analysis; assay type: ADME, organism-based; settings: in vivo; in short: as §3
Mus musculus = assay: Drug uptake in mouse 4T1 cells implanted BALB/c mouse assessed as time for drug accumulation at 0.045 to 0.36 mg/kg, ip administered for 48 hrs followed by irradiation at 40 mW/cm2; settings: in vivo

- Drug uptake (Spleen): 8 ng
- Drug uptake (HeLa): Active
- Drug uptake [3]: Active
- Drug uptake [4]: Not Active
- Drug uptake (Heart [5]): 24 ng/g
- Drug uptake (Liver [6]): 109 ng/g
- Drug uptake (Kidney [7]): 38 ng
- Drug uptake (Heart [8]): 6 ng/g
- Drug uptake (Stomach [9]): 20 ng/g
- Drug uptake (Liver [10]): 60 ng/g
- Drug uptake [11]: 80 ng
- Drug uptake [12]: 41 ng
- Drug uptake (Kidney [13]): 25 ng
- Drug uptake (Muscle tissue): 4 ng
- Drug uptake (Stomach [14]): 31 ng/g
- Drug uptake (Zone of skin): 0 ng
- Drug uptake (Lung [15]): 11 ng
- Drug uptake (Kidney [16]): 5 ng
- Drug uptake (4T1 [17]): 1.4 ng/g
- Drug uptake (Lung [18]): 7 ng/g
- Time (Mus musculus): 48 h
SMILES: CN1CC2C3=N/C(=C(/c4c(F)c(F)c(S[C@@H]5O[C@H](CO)[C@@H](O)[C@H](O)[C@H]5O)c(F)c4F)C4=N/C(=C(/c5c(F)c(F)c(F)c(F)c5F)c5ccc([nH]5)/C(c5c(F)c(F)c(S[C@@H]6O[C@H](CO)[C@@H](O)[C@H](O)[C@H]6O)c(F)c5F)=C5/C=CC(=N5)C3c3c(F)c(F)c(F)c(F)c3F)C=C4)C2C1 (some centres undefined)
- Activity (4T1 [1]): Active
- Ratio (4T1 [2]): 250
- EC50 (T98G): 0.5 nM
